Assay results published in ChEMBL document CHEMBL3045048, “Synthesis and antifungal action of new tricyclazole analogues” (2004).
Active and inactive are the calls of the source. The rule behind the calls is not given here.

Assays:
[1] = tested on: Penicillium italicum; test: microbe, parasite or virus in culture; assay type: functional; conditions: ATCC 48952, 120 h, read-out: GI
[2] = tested on: Sclerotinia minor; test: microbe, parasite or virus in culture; assay type: functional; conditions: 120 h, read-out: GI
[3] = tested on: Penicillium crustosum; test: microbe, parasite or virus in culture; assay type: functional; conditions: 120 h, read-out: GI
[4] = tested on: Botrytis cinerea; test: microbe, parasite or virus in culture; assay type: functional; conditions: 120 h, read-out: GI
[5] = tested on: Botrytis cinerea; test: Antifungal activity against Botryotinia fuckeliana assessed as increased quantities of material in immediate layer of cell wall at 200 ug/ml after 5 days by electron microscopy; assay type: functional, organism-based
[6] = tested on: Penicillium italicum; test: Antifungal activity against Penicillium italicum ATCC 48952 assessed as color variation of hyphae at 200 ug/ml after 5 days by electron microscopy; assay type: functional, organism-based
How it was run: (§1)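 Mycelium disks (10 mm) from stationary-phase cultures were grown on cellophane over PDA at 26 ± 1 °C to log phase. They were then moved to PDA containing compound at 200 µg mL-1 from DMSO stock (final DMSO 0.1%), with 0.1% DMSO controls. Pigmentation was judged visually and photographically against untreated cultures of the same age.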

[7] = tested on: Pyricularia grisea; test: Antifungal activity against Magnaporthe grisea assessed as bleaching of hyphae at 200 ug/ml after 5 days by electron microscopy; assay type: functional, organism-based
How it was run: as §1

[8] = tested on: Botrytis cinerea; test: microbe, parasite or virus in culture; assay type: functional; conditions: 120 h, read-out: GI; remark: listed apart in the source
[9] = tested on: Pyricularia grisea; test: microbe, parasite or virus in culture; assay type: functional; conditions: 120 h, read-out: GI
[10] = tested on: Trichoderma viride; test: microbe, parasite or virus in culture; assay type: functional; conditions: 120 h, read-out: GI
[11] = tested on: Botrytis cinerea; test: Antifungal activity against Botryotinia fuckeliana assessed as anamalous stratification at septa at 200 ug/ml after 5 days by electron microscopy; assay type: functional, organism-based
[12] = tested on: Alternaria solani; test: microbe, parasite or virus in culture; assay type: functional; conditions: 120 h, read-out: GI
[13] = tested on: Trichoderma harzianum; test: microbe, parasite or virus in culture; assay type: functional; conditions: (Pers.)-Tul, 120 h, read-out: GI
[14] = tested on: Berkeleyomyces basicola; test: Antifungal activity against Thielaviopsis basicola Went assessed as color variation of hyphae at 200 ug/ml after 5 days by electron microscopy; assay type: functional, organism-based
How it was run: as §1

[15] = tested on: Penicillium italicum; test: microbe, parasite or virus in culture; assay type: functional; conditions: ATCC 48952, 120 h, read-out: GI; remark: listed apart in the source
[16] = tested on: Trichoderma harzianum; test: microbe, parasite or virus in culture; assay type: functional; conditions: (Pers.)-Tul, 120 h, read-out: GI; remark: listed apart in the source
[17] = tested on: Botrytis cinerea; test: Antifungal activity against Botryotinia fuckeliana assessed as inhibition of pigmentation of hyphae at 200 ug/ml after 5 days by electron microscopy; assay type: functional, organism-based
How it was run: as §1

[18] = tested on: Trichoderma viride; test: microbe, parasite or virus in culture; assay type: functional; conditions: 120 h, read-out: GI; remark: listed apart in the source
[19] = tested on: Berkeleyomyces basicola; test: microbe, parasite or virus in culture; assay type: functional; conditions: 120 h, read-out: GI
[20] = tested on: Penicillium crustosum; test: Antifungal activity against Penicillium crustosum assessed as color variation of hyphae at 200 ug/ml after 5 days by electron microscopy; assay type: functional, organism-based
How it was run: as §1

[21] = tested on: Alternaria solani; test: Antifungal activity against Alternaria solani Nees assessed as bleaching of hyphae at 200 ug/ml after 5 days by electron microscopy; assay type: functional, organism-based
How it was run: as §1

[22] = tested on: Pyricularia grisea; test: microbe, parasite or virus in culture; assay type: functional; conditions: 120 h, read-out: GI; remark: listed apart in the source
[23] = tested on: Pyricularia grisea; test: microbe, parasite or virus in culture; assay type: functional; conditions: 120 h, read-out: GI; remark: listed apart in the source
[24] = tested on: Alternaria solani; test: microbe, parasite or virus in culture; assay type: functional; conditions: 120 h, read-out: GI; remark: listed apart in the source
[25] = tested on: Berkeleyomyces basicola; test: microbe, parasite or virus in culture; assay type: functional; conditions: 120 h, read-out: GI; remark: listed apart in the source
[26] = tested on: Penicillium crustosum; test: microbe, parasite or virus in culture; assay type: functional; conditions: 120 h, read-out: GI; remark: listed apart in the source
[27] = tested on: Botrytis cinerea; test: microbe, parasite or virus in culture; assay type: functional; conditions: 120 h, read-out: GI; remark: listed apart in the source
[28] = tested on: Botrytis cinerea; test: microbe, parasite or virus in culture; assay type: functional; conditions: 120 h, read-out: GI; remark: listed apart in the source
[29] = tested on: Sclerotinia minor; test: Antifungal activity against Sclerotinia minor assessed as color variation of hyphae at 200 ug/ml after 5 days by electron microscopy; assay type: functional, organism-based
How it was run: as §1

[30] = tested on: Trichoderma harzianum; test: Antifungal activity against Trichoderma harzianum (Pers.)-Tul assessed as color variation of hyphae at 200 ug/ml after 5 days by electron microscopy; assay type: functional, organism-based
How it was run: as §1

[31] = tested on: Sclerotinia minor; test: microbe, parasite or virus in culture; assay type: functional; conditions: 120 h, read-out: GI; remark: listed apart in the source
[32] = tested on: Pyricularia grisea; test: microbe, parasite or virus in culture; assay type: functional; conditions: 120 h, read-out: GI; remark: listed apart in the source

SMILES	inhibition of growth at 200 µg/mL [1]	inhibition of growth at 200 µg/mL [2]	inhibition of growth at 200 µg/mL [3]	inhibition of growth at 100 µg/mL [4]	inhibition of growth at 50 µg/mL [8]	inhibition of growth at 50 µg/mL [9]	inhibition of growth at 200 µg/mL [10]	inhibition of growth at 100 µg/mL [12]	inhibition of growth at 100 µg/mL [13]	inhibition of growth at 100 µg/mL [15]	inhibition of growth at 200 µg/mL [16]	inhibition of growth at 100 µg/mL [18]	inhibition of growth at 200 µg/mL [19]	inhibition of growth at 10 µg/mL [22]	inhibition of growth at 100 µg/mL [23]	inhibition of growth at 200 µg/mL [24]	inhibition of growth at 100 µg/mL [25]	inhibition of growth at 10 µg/mL [27]	inhibition of growth at 200 µg/mL [28]	inhibition of growth at 200 µg/mL [32]	also measured
Cc1nn(C)c2c1sc1nncn12	0%	0%	10%	28.8%	14.6%	13%	0%	0%	0%	0%	0%	0%	0%	12.2%	20.5%	23.4%	0%	10.8%	65.4%	59.1%	Activity [5]: Active; Activity [6]: Active; Activity [7]: Active; Activity [11]: Active; Activity [14]: Active; Activity [17]: inactive; Activity [20]: Active; Activity [21]: Active; inhibition of growth at 100 µg/mL [26]: 0%; Activity [29]: Active; Activity [30]: Active; inhibition of growth at 100 µg/mL [31]: 0%
Cn1ncc2sc3nncn3c21				19.3%	4%	8.2%								3%	24%			0%	32.2%	43.4%	
Cc1cccc2sc3nncn3c12 [TRICYCLAZOLE]	70.4%	0%	95%	29.6%	8.3%	24.1%	60%	0%	20%	20.1%	50.2%	20.2%	66.6%	0%	62.3%	0%	40.1%	0%	77.8%	94%	inhibition of growth at 100 µg/mL [26]: 80.3%; inhibition of growth at 100 µg/mL [31]: 0%
